The source of these data is ChEMBL document CHEMBL1821604, “Anticancer activity and cDNA microarray studies of a (RS)-1,2,3,5-tetrahydro-4,1-benzoxazepine-3-yl]-6-chloro-9H-purine, and an acyclic (RS)-O,N-acetalic 6-chloro-7H-purine” (Eur J Med Chem, 2011).

The structures appear in SMILES notation.

Experiment [1] deals with HT-29. Put plainly: Down regulation of SLC28A2 gene expression in human HT-29 cells at IC50 after 48 hrs by cDNA microarray technique relative to control. Format: functional.
Experiment [2] has as its system MCF7. The experiment in a line: Upregulation of ERG gene expression in human MCF7 cells at IC50 after 48 hrs by cDNA microarray technique relative to control. Format: functional.
The subject of experiment [3] is MCF7. The experiment in a line: Upregulation of CR595826 gene expression in human MCF7 cells at IC50 after 48 hrs by cDNA microarray technique relative to control. Format: functional.
The subject of experiment [4] is MCF7. The experiment in a line: Down regulation of FLJ37562 gene expression in human MCF7 cells at IC50 after 48 hrs by cDNA microarray technique relative to control. Format: functional. An outline of the steps: (§1)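 Cells (8 × 10⁶) were cultured in DMEM with 10% heat-inactivated FBS at 37 °C under 5% CO₂. They were exposed for 48 h to compound at its IC₅₀, with DMSO-treated parallel cultures as controls (final DMSO ≤0.1% v/v). Total RNA was isolated by trizol/chloroform phase separation, RNeasy column cleanup and on-column DNase, then quantified by OD260/OD280. Expression was profiled by cDNA microarray relative to control.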

The test system of experiment [5] is MCF7. Put plainly: Upregulation of PTPNS1 gene expression in human MCF7 cells at IC50 after 48 hrs by cDNA microarray technique relative to control. Format: functional.
The subject of experiment [6] is HT-29. The experiment in a line: Upregulation of GALNT10 gene expression in human HT-29 cells at IC50 after 48 hrs by cDNA microarray technique relative to control. Format: functional.
In experiment [7] the test system is HT-29. Put plainly: Down regulation of NFATC1 gene expression in human HT-29 cells at IC50 after 48 hrs by cDNA microarray technique relative to control. Format: functional.
Experiment [8] relates to MCF7. The experiment in a line: Down regulation of EFHC2 gene expression in human MCF7 cells at IC50 after 48 hrs by cDNA microarray technique relative to control. Format: functional. An outline of the steps: as §1
The test system of experiment [9] is HT-29. Put plainly: Upregulation of Beta4GalNAc-T4 gene expression in human HT-29 cells at IC50 after 48 hrs by cDNA microarray technique relative to control. Format: functional.
Experiment [10] relates to HT-29. The experiment in a line: Upregulation of PDE4B gene expression in human HT-29 cells at IC50 after 48 hrs by cDNA microarray technique relative to control. Format: functional.
In experiment [11] the test system is MCF7. The experiment in a line: Down regulation of RAC2 gene expression in human MCF7 cells at IC50 after 48 hrs by cDNA microarray technique relative to control. Format: functional.
Experiment [12] deals with MCF7. The experiment in a line: Down regulation of ZNF336 gene expression in human MCF7 cells at IC50 after 48 hrs by cDNA microarray technique relative to control. Format: functional.
For experiment [13], the system named is MCF7. Put plainly: Down regulation of DOK5 gene expression in human MCF7 cells at IC50 after 48 hrs by cDNA microarray technique relative to control. Format: functional. An outline of the steps: as §1
Experiment [14] relates to HT-29. Put plainly: Down regulation of LOC144448 gene expression in human HT-29 cells at IC50 after 48 hrs by cDNA microarray technique relative to control. Format: functional.
The test system of experiment [15] is HT-29. Put plainly: Down regulation of CD1B gene expression in human HT-29 cells at IC50 after 48 hrs by cDNA microarray technique relative to control. Format: functional. The method, boiled down:
(§2)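 8 × 10⁶ cells exposed 48 h to compound at its IC50 concentration; total RNA isolated with trizol/chloroform and RNeasy columns including on-column DNase step; RNA quantified by OD 260/280; DMSO-treated cultures as control.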

For experiment [16], the system named is HT-29. Put plainly: Upregulation of LOC283385 gene expression in human HT-29 cells at IC50 after 48 hrs by cDNA microarray technique relative to control. Format: functional.
Experiment [17] has as its system HT-29. The experiment in a line: Down regulation of ALB gene expression in human HT-29 cells at IC50 after 48 hrs by cDNA microarray technique relative to control. Format: functional. An outline of the steps: as §2
In experiment [18] the test system is HT-29. Put plainly: Down regulation of KCNJ16 gene expression in human HT-29 cells at IC50 after 48 hrs by cDNA microarray technique relative to control. Format: functional. The method, boiled down: as §1
Experiment [19] has as its system MCF7. The experiment in a line: Cytotoxicity against human MCF7 cells after 6 days by SRB colorimetric assay. Format: functional, cell-based. To be noted: MCF7, 144 h. (In general: In SRB staining, fixed cells bind dye roughly in proportion to their protein.)
In experiment [20] the test system is MCF7. Put plainly: Down regulation of AF086546 gene expression in human MCF7 cells at IC50 after 48 hrs by cDNA microarray technique relative to control. Format: functional. The method, boiled down: as §2
The test system of experiment [21] is MCF7. The experiment in a line: Upregulation of SPACA3 gene expression in human MCF7 cells at IC50 after 48 hrs by cDNA microarray technique relative to control. Format: functional.
The test system of experiment [22] is HT-29. Put plainly: Down regulation of LMNB1 gene expression in human HT-29 cells at IC50 after 48 hrs by cDNA microarray technique relative to control. Format: functional. An outline of the steps:
as §1

Experiment [23] relates to HT-29. The experiment in a line: Down regulation of FLJ23436 gene expression in human HT-29 cells at IC50 after 48 hrs by cDNA microarray technique relative to control. Format: functional. The method, boiled down:
as §1

The test system of experiment [24] is MCF7. The experiment in a line: Down regulation of THC2438856 gene expression in human MCF7 cells at IC50 after 48 hrs by cDNA microarray technique relative to control. Format: functional.
In experiment [25] the test system is HT-29. Put plainly: Down regulation of MGC33637 gene expression in human HT-29 cells at IC50 after 48 hrs by cDNA microarray technique relative to control. Format: functional.
In experiment [26] the test system is MCF7. The experiment in a line: Upregulation of ATP12A gene expression in human MCF7 cells at IC50 after 48 hrs by cDNA microarray technique relative to control. Format: functional.
Experiment [27] concerns HT-29. Put plainly: Down regulation of ARL10B gene expression in human HT-29 cells at IC50 after 48 hrs by cDNA microarray technique relative to control. Format: functional. An outline of the steps: as §2
Experiment [28] relates to HT-29. Put plainly: Down regulation of RALGDS gene expression in human HT-29 cells at IC50 after 48 hrs by cDNA microarray technique relative to control. Format: functional.
The subject of experiment [29] is MCF7. The experiment in a line: Upregulation of OXSR1 gene expression in human MCF7 cells at IC50 after 48 hrs by cDNA microarray technique relative to control. Format: functional.
In experiment [30] the test system is MCF7. Put plainly: Down regulation of TSGA10 gene expression in human MCF7 cells at IC50 after 48 hrs by cDNA microarray technique relative to control. Format: functional.
Experiment [31] deals with MCF7. Put plainly: Down regulation of TMPRSS6 gene expression in human MCF7 cells at IC50 after 48 hrs by cDNA microarray technique relative to control. Format: functional.
Experiment [32] has as its system HT-29. Put plainly: Upregulation of EGLN3 gene expression in human HT-29 cells at IC50 after 48 hrs by cDNA microarray technique relative to control. Format: functional.
Experiment [33] relates to HT-29. Put plainly: Down regulation of MDGA1 gene expression in human HT-29 cells at IC50 after 48 hrs by cDNA microarray technique relative to control. Format: functional.
Experiment [34] has as its system MCF7. The experiment in a line: Down regulation of P2RY13 gene expression in human MCF7 cells at IC50 after 48 hrs by cDNA microarray technique relative to control. Format: functional.
The subject of experiment [35] is HT-29. The experiment in a line: Down regulation of NIPSNAP3B gene expression in human HT-29 cells at IC50 after 48 hrs by cDNA microarray technique relative to control. Format: functional.
For experiment [36], the system named is MCF7. The experiment in a line: Down regulation of OR8A1 gene expression in human MCF7 cells at IC50 after 48 hrs by cDNA microarray technique relative to control. Format: functional.
In experiment [37] the test system is MCF7. Put plainly: Down regulation of SPINK2 gene expression in human MCF7 cells at IC50 after 48 hrs by cDNA microarray technique relative to control. Format: functional.
Experiment [38] relates to HT-29. Put plainly: Down regulation of BAP1 gene expression in human HT-29 cells at IC50 after 48 hrs by cDNA microarray technique relative to control. Format: functional. The method, boiled down: as §2

Broadly, the IC50 is the midpoint of a concentration-inhibition curve. Higher therefore signals weaker potency in that assay. On to `COC(CN(c1ccccc1CO)S(=O)(=O)c1ccccc1[N+](=O)[O-])n1cnc2ncnc(Cl)c21` (racemic), for which the “fold change (FC)” value is -3.32 in the experiment on HT-29 [1]; 2 with MCF7 [2]; 2.04 in the experiment with MCF7 [3]; -2.08 in the experiment on MCF7 [4]; 2.89 in the experiment with MCF7 [5]; 3.5 in the experiment with HT-29 [6]. Besides, the “fold change (FC)” value in the experiment with HT-29 [7] is recorded as -2.78; in the experiment with MCF7 [8] it was -2.27; with HT-29 [9], 3.08; in the experiment on HT-29 [10], 3.84; in the experiment on MCF7 [11], -2.29; in the experiment with MCF7 [12] it was -2.45. Moreover, the “fold change (FC)” value with MCF7 [13] was -2.11; with HT-29 [14], -2.45; in the experiment on HT-29 [15], -2.32; with HT-29 [16] it was 4.37; in the experiment on HT-29 [17], -2.32; in the experiment on HT-29 [18], -2.21. For the same compound, the “fold change (FC)” value in the experiment on MCF7 [20] is -2.14; in the experiment with MCF7 [21], 2.21. Moreover, the midpoint of inhibition in the experiment on MCF7 [19], the IC50, lay at 3.25 µM.
On to `O=C(OCC1c2ccccc2-c2ccccc21)N1CC(n2cnc3c(Cl)ncnc32)OCc2ccccc21` (racemic), for which the “fold change (FC)” value is listed as -3 in the experiment on HT-29 [22]; -2.2 in the experiment with HT-29 [23]; -3.05 in the experiment with MCF7 [24]; -2.25 in the experiment on HT-29 [25]; 2.05 in the experiment on MCF7 [26]; -2.27 in the experiment on HT-29 [27]. Further, the “fold change (FC)” value is recorded as -2.01 with HT-29 [28]; 2.21 in the experiment on MCF7 [29]; -3.3 with MCF7 [30]; -2.03 with MCF7 [31]; 2.14 with HT-29 [32]; -3.92 in the experiment on HT-29 [33]. Besides, the “fold change (FC)” value in the experiment with MCF7 [34] is reported as -3.05; with HT-29 [35], -2.21; in the experiment on MCF7 [36], -3.03; with MCF7 [37], -3.01; in the experiment on HT-29 [38], -2.13.
